Experimental data from ChEMBL document CHEMBL1157693, “Microwave assisted synthesis and antimicrobial activity of 2-quinoxalinone-3-hydrazone derivatives” (2010).
In brackets after ≈: the same amount, converted by molar mass. Activity calls are given as the source filed them. The calls are words filed in the database; no cut-off is given here.

Key:
Format in all cases: functional
Candida albicans = assay: Antifungal activity against Candida albicans after 3 days by agar well diffusion method
Bacillus cereus [1] = assay: Antibacterial activity against Bacillus cereus NCIB 6349 after 24 hrs by agar well diffusion method; further: test concentration or dose not given here
How it was run: (§1)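 Agar well diffusion. Clinical isolates were first checked for viability, then grown in nutrient broth for 8 h at 37 °C. About 0.2 ml of broth culture was mixed into 18 ml molten diagnostic sensitivity test agar cooled to 45 °C and poured into plates. Compounds in DMSO went into bored wells, with streptomycin as reference. Plates stood 1 h for diffusion, then were incubated upright at 37 °C for 24 h. Clear inhibition zones were read in mm.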

Bacillus subtilis [2] = assay: Antibacterial activity against Bacillus subtilis NCIB 3610 after 72 hrs; details: NCIB 3610, 72 h
How it was run: (§2)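 MIC by the Russell and Furr method, run on selected Gram-positive and Gram-negative strains. Once the agar had set and its surface had dried, nutrient agar plates were streaked with overnight broth cultures. They were incubated at 37 °C for up to 72 h and scored for presence or absence of growth.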

[3] = test system: Geobacillus stearothermophilus; assay: Antibacterial activity against Bacillus stearothermophilus NCIB 8222 after 72 hrs; details: NCIB 8222, 72 h; how it was run: as §2
Klebsiella pneumoniae [4] = assay: Antibacterial activity against Klebsiella pneumoniae NCIB 418 after 72 hrs; how it was run: as §2
Pseudomonas aeruginosa = assay: Antibacterial activity against Pseudomonas aeruginosa NCIB 950 after 24 hrs by agar well diffusion method; how it was run: as §1; further: test concentration or dose not given here
Klebsiella pneumoniae [5] = assay: Antibacterial activity against Klebsiella pneumoniae NCIB 418 after 24 hrs by agar well diffusion method; how it was run: as §1; further: test concentration or dose not given here
Bacillus anthracis [6] = assay: Antibacterial activity against Bacillus anthracis after 24 hrs by agar well diffusion method
Escherichia coli [7] = assay: Antibacterial activity against Escherichia coli NCIB 86 after 24 hrs by agar well diffusion method; how it was run: as §1; further: test concentration or dose not given here
Bacillus anthracis [8] = assay: Antibacterial activity against Bacillus anthracis after 72 hrs
Escherichia coli [9] = assay: Antibacterial activity against Escherichia coli NCIB 86 after 72 hrs; how it was run: as §2
Pseudomonas fluorescens = assay: Antibacterial activity against Pseudomonas fluorescens NCIB 3756 after 24 hrs by agar well diffusion method; how it was run: as §1; further: test concentration or dose not given here
Shigella dysenteriae [10] = assay: Antibacterial activity against Shigella dysenteriae after 72 hrs
How it was run: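 MIC by agar dilution: compound-containing nutrient agar was set and surface-dried, then streaked with overnight broth culture of the clinical isolate. Incubated at 37 °C for up to 72 h and scored for presence or absence of growth. Streptomycin was the reference.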

Bacillus subtilis [11] = assay: Antibacterial activity against Bacillus subtilis NCIB 3610 after 24 hrs by agar well diffusion method; how it was run: as §1; further: test concentration or dose not given here
Staphylococcus aureus [12] = assay: Antibacterial activity against Staphylococcus aureus NCIB 8588 after 24 hrs by agar well diffusion method; how it was run: as §1; further: test concentration or dose not given here
Bacillus cereus [13] = assay: Antibacterial activity against Bacillus cereus NCIB 6349 after 72 hrs; details: NCIB 6349, 72 h; how it was run: as §2
Staphylococcus aureus [14] = assay: Antibacterial activity against Staphylococcus aureus NCIB 8588 after 72 hrs; details: NCIB 8588, 72 h; how it was run: as §2
Shigella dysenteriae [15] = assay: Antibacterial activity against Shigella dysenteriae after 24 hrs by agar well diffusion method
[16] = test system: Geobacillus stearothermophilus; assay: Antibacterial activity against Bacillus stearothermophilus NCIB 8222 after 24 hrs by agar well diffusion method; how it was run: as §1; further: test concentration or dose not given here

SMILES | inhibition zone (IZ) (Candida albicans) | inhibition zone (IZ) (Bacillus cereus [1]) [mm] | MIC (Bacillus subtilis [2]) [µg/mL] | MIC [3] [µg/mL] | MIC (Klebsiella pneumoniae [4]; NCIB 418, 72 h) [µg/mL] | inhibition zone (IZ) (Pseudomonas aeruginosa) [mm] | inhibition zone (IZ) (Klebsiella pneumoniae [5]) [mm] | inhibition zone (IZ) (Bacillus anthracis [6]) [mm] | inhibition zone (IZ) (Escherichia coli [7]) [mm] | MIC (Bacillus anthracis [8]) [µg/mL] | MIC (Escherichia coli [9]; NCIB 86, 72 h) [µg/mL] | inhibition zone (IZ) (Pseudomonas fluorescens) [mm] | MIC (Shigella dysenteriae [10]) | inhibition zone (IZ) (Bacillus subtilis [11]) [mm] | inhibition zone (IZ) (Staphylococcus aureus [12]) [mm] | MIC (Bacillus cereus [13]) [µg/mL] | MIC (Staphylococcus aureus [14]) [µg/mL] | inhibition zone (IZ) (Shigella dysenteriae [15]) [mm] | inhibition zone (IZ) [16] [mm] | other results
C/C(=N\Nc1nc2ccccc2[nH]c1=O)c1cc2ccccc2oc1=O | 29 mm | 20 | 7.8 (≈ 22.5 µM) | 31.3 (≈ 90.4 µM) | 31.3 (≈ 90.4 µM) | 0 | 20 | 18 | 30 | 62.5 (≈ 180 µM) | 31.3 (≈ 90.4 µM) | 0 | inactive | 32 | 15 | 31.3 (≈ 90.4 µM) | 31.3 (≈ 90.4 µM) | 0 | 28 | –
CN[C@@H]1[C@H](O[C@H]2[C@H](O[C@H]3[C@H](O)[C@@H](O)[C@H](N=C(N)N)[C@@H](O)[C@@H]3N=C(N)N)O[C@@H](C)[C@]2(O)C=O)O[C@@H](CO)[C@H](O)[C@H]1O [STREPTOMYCIN] | inactive | 28 | 15.6 (≈ 26.8 µM) | 7.8 (≈ 13.4 µM) | – | 0 | 0 | 18 | 0 | 31.3 (≈ 53.8 µM) | – | 30 | 15.6 µg/mL (≈ 26.8 µM) | 20 | 21 | 7.8 (≈ 13.4 µM) | 7.8 (≈ 13.4 µM) | 22 | 23 | MIC (Klebsiella pneumoniae [4]): inactive; MIC (Escherichia coli [9]): inactive
O=c1[nH]c2ccccc2nc1NN=C1c2ccccc2Cc2ccccc21 | 9 mm | 25 | 31.3 (≈ 88.8 µM) | 15.6 (≈ 44.3 µM) | 7.8 (≈ 22.1 µM) | 15 | 21 | 14 | 20 | 31.3 (≈ 88.8 µM) | 15.6 (≈ 44.3 µM) | 0 | inactive | 12 | 14 | 7.8 (≈ 22.1 µM) | 15.6 (≈ 44.3 µM) | 0 | 18 | –
CC1CCCC/C1=N\Nc1nc2ccccc2[nH]c1=O (stereo unspecified) | 14 mm | 13 | 62.5 (≈ 231 µM) | 7.8 (≈ 28.9 µM) | 7.8 (≈ 28.9 µM) | 0 | 15 | 16 | 12 | 15.6 (≈ 57.7 µM) | 31.3 (≈ 116 µM) | 13 | inactive | 12 | 19 | 15.6 (≈ 57.7 µM) | 7.8 (≈ 28.9 µM) | 0 | 25 | –
